Laboratory results from ChEMBL document CHEMBL2163325, “Discovery of phosphoinositide 3-kinases (PI3K) p110β isoform inhibitor 4-[2-hydroxyethyl(1-naphthylmethyl)amino]-6-[(2S)-2-methylmorpholin-4-yl]-1H-pyrimidin-2-one, an effective antithrombotic agent without associated bleeding and insulin resistance” (Bioorg Med Chem Lett, 2012).
Values after ≈ are worked out from the molar mass of the structure shown.

Assays:
[1] = Half life in human liver microsomes at 2 uM; type: ADME, Microsome
Cytochrome P450 2C9 = Cytochrome P450 2C9 (Homo sapiens, UniProt P11712); assay: Inhibition of CYP2C9; type: ADME
Chain of Cytochrome P450 2C9 (P11712 whole entry): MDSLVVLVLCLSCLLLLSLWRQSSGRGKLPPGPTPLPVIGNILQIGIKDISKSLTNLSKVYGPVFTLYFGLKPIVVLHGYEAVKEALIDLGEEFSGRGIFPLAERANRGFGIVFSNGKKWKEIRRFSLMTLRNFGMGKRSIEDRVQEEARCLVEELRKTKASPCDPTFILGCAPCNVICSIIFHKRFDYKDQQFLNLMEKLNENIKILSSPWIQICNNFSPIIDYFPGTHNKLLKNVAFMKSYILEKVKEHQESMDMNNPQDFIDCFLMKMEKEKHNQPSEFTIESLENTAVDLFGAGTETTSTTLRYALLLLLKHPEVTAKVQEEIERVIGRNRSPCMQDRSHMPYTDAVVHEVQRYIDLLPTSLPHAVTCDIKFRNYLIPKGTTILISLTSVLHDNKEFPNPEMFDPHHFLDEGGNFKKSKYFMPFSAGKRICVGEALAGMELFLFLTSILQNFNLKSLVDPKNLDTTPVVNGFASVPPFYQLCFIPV

[2] = Antiplatelet activity in human platelet rich plasma assessed as inhibition of collagen-induced platelet aggregation by light transmission aggregometry; type: functional
Procedure, shortened: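 Healthy-donor blood drawn by venipuncture into sodium citrate (11 mM final in blood), then platelet rich plasma prepared. Collagen-induced aggregation measured by light transmission aggregometry, either in an aggregometer or in an in-house 96-well plate format.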

[3] = Antiplatelet activity in human whole blood assessed as inhibition of ADP-induced platelet aggregation by impedance aggregometry; type: functional, tissue-based
Procedure, shortened: (§1)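 Citrated whole blood drawn by venipuncture from healthy human donors or beagle dogs, sodium citrate at 11 mM final in blood. ADP-induced aggregation read by Multiplate impedance aggregometry. N > 3.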

[4] = biological target: Voltage-dependent L-type calcium channel subunit alpha-1C (Homo sapiens, UniProt Q13936); assay: Inhibition of human CaV1.2 expressed in CHO cells at 31.6 uM by patch clamp assay; type: cell-based
Chain of Voltage-dependent L-type calcium channel subunit alpha-1C (Q13936 whole entry): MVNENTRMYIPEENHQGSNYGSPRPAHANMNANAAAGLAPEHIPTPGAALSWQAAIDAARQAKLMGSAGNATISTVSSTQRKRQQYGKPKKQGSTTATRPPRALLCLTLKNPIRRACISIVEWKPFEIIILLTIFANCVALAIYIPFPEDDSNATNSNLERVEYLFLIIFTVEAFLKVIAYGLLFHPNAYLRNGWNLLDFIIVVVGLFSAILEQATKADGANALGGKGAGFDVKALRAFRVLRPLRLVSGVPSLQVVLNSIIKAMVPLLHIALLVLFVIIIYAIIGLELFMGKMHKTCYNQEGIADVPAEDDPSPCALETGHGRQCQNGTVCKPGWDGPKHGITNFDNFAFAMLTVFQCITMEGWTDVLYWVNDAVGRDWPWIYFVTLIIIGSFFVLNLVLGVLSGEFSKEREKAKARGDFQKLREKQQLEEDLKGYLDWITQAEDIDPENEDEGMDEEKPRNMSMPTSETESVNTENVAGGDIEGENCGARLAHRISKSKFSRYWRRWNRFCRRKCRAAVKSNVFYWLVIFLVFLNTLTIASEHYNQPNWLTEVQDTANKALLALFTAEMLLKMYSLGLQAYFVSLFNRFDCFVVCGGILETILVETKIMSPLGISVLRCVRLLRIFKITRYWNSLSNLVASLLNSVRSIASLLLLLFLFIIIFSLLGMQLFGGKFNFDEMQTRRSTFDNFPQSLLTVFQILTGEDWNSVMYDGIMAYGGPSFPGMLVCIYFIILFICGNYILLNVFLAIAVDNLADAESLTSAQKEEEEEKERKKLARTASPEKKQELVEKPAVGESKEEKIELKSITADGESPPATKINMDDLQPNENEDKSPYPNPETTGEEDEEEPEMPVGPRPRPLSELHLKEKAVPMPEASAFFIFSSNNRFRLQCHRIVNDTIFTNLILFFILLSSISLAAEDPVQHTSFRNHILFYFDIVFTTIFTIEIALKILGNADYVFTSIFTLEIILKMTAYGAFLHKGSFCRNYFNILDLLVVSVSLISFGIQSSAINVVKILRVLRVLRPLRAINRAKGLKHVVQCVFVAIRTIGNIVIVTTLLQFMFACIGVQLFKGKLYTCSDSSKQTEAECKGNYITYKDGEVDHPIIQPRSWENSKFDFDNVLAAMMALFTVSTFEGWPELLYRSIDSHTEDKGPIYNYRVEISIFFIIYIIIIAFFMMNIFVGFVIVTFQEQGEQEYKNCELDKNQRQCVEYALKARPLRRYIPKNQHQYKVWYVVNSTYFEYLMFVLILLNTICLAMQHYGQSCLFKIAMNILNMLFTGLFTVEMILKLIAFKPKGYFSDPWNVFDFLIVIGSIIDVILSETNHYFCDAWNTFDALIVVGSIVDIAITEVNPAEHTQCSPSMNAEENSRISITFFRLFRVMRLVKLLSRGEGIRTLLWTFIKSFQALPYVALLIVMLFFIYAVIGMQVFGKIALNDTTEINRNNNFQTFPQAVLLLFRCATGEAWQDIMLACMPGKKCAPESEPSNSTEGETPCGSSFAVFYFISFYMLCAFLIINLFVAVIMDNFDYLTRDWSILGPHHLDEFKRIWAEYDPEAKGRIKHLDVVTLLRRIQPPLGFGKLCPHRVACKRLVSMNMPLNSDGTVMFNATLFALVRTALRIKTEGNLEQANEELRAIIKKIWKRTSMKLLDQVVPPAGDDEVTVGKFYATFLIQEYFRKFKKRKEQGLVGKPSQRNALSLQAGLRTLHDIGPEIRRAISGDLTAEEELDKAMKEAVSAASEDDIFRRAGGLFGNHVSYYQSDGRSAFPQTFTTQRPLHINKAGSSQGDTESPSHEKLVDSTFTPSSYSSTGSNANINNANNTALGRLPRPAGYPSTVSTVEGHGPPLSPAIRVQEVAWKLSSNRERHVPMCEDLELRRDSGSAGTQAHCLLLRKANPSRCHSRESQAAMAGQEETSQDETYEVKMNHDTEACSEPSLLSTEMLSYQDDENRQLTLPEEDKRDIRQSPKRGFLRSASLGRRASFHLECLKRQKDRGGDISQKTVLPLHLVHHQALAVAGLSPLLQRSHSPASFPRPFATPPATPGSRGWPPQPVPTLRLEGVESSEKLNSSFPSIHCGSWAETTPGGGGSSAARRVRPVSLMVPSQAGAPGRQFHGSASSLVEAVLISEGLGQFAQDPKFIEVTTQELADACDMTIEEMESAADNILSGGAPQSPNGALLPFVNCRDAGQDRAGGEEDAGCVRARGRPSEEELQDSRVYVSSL

[5] = Toxicity in human adipocytes assessed as inhibition of insulin-induced glucose uptake at 3 to 40 uM; type: cell-based; settings: adipocyte
Liver microsomes = assay: Drug metabolism in human liver microsomes assessed as reactive metabolite formation after 30 mins in presence of glutathione relative to clozapine; type: ADME, Microsome; settings: 0.5 h
Procedure, shortened: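 Incubation with human liver microsomes (1 mg/mL) plus glutathione for 30 min. Summed glutathione-adduct peak areas divided by the major adduct peak area of clozapine control (average, N = 3). Ratio >1 ranked high, 0.25–1 medium, <0.25 low.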

[6] = biological target: T1, Phosphatidylinositol 4,5-bisphosphate 3-kinase catalytic subunit beta isoform (Homo sapiens, UniProt P42338); assay: Inhibition of human PI3K p110beta-mediated AKT phosphorylation at Ser473 in MDA-MB-468 cells after 2 hrs by fluorescence microplate cytometric analysis; type: cell-based
T1 sequence (P42338 whole entry, canonical isoform): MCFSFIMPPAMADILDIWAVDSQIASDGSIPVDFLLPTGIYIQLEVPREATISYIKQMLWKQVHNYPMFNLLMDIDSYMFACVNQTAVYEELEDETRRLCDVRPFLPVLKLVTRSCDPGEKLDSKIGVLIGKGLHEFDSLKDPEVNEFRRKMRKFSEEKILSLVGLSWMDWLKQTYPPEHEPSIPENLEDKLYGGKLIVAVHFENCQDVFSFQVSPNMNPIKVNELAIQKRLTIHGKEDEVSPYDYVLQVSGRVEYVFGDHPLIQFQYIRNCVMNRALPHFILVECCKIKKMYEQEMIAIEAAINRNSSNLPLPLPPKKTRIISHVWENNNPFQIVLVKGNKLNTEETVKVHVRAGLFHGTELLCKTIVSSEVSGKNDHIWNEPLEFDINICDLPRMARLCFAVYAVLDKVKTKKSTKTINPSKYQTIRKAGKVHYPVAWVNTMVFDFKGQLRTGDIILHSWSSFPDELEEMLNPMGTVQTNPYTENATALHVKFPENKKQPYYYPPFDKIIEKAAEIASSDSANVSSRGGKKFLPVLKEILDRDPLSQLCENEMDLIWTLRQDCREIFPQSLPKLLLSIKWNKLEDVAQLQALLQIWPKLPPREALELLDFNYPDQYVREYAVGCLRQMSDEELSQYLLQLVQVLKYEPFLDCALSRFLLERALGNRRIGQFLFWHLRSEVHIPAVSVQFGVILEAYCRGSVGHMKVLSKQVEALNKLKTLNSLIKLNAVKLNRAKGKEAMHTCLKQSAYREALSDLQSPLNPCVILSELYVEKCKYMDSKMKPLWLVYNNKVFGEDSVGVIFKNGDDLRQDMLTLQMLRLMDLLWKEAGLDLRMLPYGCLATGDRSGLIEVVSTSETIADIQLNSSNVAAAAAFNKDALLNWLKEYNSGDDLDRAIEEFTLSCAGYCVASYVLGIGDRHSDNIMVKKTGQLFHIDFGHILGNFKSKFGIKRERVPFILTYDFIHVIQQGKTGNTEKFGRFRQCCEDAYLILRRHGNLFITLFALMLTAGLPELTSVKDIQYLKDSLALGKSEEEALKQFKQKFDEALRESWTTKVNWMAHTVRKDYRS
Procedure, shortened: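 MDA-MB-468 cells kept in DMEM with 10% heat-inactivated FCS and L-glutamine. Seeded at 1500 cells/well, incubated overnight at 37 °C, 5% CO2. Exposed to compound for 2 h. Ser473 phospho-Akt detected with a specific antibody by laser scanning fluorescence microplate cytometry.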

[7] = Clearance in fasted Beagle dog at 1 umol/kg, iv and 2 umol/kg, po; type: ADME, organism-based, Canis lupus familiaris; settings: in vivo
Procedure, shortened: (§2)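 Fasted male Beagle dogs, iv and po (N = 2 per route). Parameters derived by noncompartmental analysis of plasma concentrations.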

Homo sapiens = species: Homo sapiens; assay: Selectivity ratio of IC50 for human PI3K p110alpha to IC50 for human PI3K p110beta
[8] = Fraction unbound in dog plasma after 18 hrs by equilibrium dialysis method; type: ADME, cell-free, Canis lupus familiaris
Procedure, shortened: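 Unbound plasma fraction determined by equilibrium dialysis, 18 h at 37 °C.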

[9] = Antiplatelet activity in Beagle dog whole blood assessed as inhibition of ADP-induced platelet aggregation by impedance aggregometry; type: functional, tissue-based; settings: Canis lupus familiaris; procedure, shortened: as §1
[10] = biological target: Phosphatidylinositol 4,5-bisphosphate 3-kinase catalytic subunit gamma isoform (Homo sapiens, UniProt P48736); assay: Inhibition of human recombinant His6-tagged PI3K […] expressed in baculovirus infected cells using DiC8-PI(4,5)P2 as substrate after 20 mins by AlphaScreen assay
Chain of Phosphatidylinositol 4,5-bisphosphate 3-kinase catalytic subunit gamma isoform (P48736 whole entry, canonical isoform): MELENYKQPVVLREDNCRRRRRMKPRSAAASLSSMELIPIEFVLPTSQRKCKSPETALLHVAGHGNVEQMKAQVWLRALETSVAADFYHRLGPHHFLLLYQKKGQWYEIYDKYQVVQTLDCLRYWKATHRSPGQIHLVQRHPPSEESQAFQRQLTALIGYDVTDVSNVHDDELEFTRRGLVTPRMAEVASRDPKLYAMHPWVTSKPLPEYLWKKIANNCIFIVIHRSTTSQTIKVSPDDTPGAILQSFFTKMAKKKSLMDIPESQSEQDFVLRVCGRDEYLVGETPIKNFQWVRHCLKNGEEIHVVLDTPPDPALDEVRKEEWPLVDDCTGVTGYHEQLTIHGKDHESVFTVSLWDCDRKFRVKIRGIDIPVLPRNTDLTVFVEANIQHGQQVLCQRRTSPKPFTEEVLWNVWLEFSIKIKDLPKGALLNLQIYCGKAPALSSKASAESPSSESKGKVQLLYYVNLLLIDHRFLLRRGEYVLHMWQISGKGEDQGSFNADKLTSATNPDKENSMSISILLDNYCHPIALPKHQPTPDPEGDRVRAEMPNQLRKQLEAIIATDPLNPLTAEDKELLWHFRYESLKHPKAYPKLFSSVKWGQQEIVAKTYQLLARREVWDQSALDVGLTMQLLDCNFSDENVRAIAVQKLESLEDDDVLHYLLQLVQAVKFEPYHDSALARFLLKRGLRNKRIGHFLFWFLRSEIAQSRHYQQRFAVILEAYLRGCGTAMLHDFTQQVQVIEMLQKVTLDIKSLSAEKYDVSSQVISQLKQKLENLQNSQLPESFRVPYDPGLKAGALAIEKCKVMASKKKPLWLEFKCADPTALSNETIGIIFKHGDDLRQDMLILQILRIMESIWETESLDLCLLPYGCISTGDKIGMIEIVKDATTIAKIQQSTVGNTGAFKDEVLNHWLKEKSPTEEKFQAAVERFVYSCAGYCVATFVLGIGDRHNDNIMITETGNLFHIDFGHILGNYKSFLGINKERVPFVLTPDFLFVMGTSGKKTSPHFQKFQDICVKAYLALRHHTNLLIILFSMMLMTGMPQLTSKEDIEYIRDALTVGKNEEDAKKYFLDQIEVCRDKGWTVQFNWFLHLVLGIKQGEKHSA

[11] = biological target: T2, Phosphatidylinositol 4,5-bisphosphate 3-kinase catalytic subunit delta isoform (Homo sapiens, UniProt O00329); assay: Inhibition of human recombinant His6-tagged PI3K p110delta expressed in baculovirus infected cells using DiC8-PI(4,5)P2 as substrate after 20 mins by AlphaScreen assay
T2 sequence (O00329 whole entry): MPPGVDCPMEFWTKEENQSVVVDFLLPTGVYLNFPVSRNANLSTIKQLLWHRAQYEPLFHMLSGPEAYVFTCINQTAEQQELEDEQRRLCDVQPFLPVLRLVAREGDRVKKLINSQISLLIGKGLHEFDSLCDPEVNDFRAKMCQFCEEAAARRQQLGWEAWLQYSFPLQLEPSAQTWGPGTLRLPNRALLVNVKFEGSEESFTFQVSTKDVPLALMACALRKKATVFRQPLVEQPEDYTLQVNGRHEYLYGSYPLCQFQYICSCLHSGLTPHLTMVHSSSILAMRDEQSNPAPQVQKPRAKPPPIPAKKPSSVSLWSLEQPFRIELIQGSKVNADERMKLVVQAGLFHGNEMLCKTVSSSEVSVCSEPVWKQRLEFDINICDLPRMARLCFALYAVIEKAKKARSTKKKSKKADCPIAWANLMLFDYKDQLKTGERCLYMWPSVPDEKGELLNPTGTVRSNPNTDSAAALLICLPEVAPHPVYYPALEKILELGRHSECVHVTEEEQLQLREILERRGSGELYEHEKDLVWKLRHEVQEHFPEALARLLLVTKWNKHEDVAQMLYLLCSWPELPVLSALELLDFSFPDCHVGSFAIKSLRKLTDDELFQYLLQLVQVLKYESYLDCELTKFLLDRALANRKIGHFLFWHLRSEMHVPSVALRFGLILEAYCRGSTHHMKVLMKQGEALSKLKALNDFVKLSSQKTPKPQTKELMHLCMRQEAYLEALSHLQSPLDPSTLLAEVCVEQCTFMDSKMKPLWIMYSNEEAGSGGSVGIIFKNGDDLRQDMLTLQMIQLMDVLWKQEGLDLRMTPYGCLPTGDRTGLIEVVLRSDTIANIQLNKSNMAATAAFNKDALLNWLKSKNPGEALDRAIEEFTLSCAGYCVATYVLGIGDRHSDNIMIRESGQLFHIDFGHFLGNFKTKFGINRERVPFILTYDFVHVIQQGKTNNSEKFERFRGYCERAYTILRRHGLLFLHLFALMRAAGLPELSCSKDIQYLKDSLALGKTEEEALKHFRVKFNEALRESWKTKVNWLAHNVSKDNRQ

Canis familiaris = assay: Antithrombotic activity in Beagle dog assessed as concentration required to increase bleeding time by 2 fold at 15.8 to 591.8 ug/kg, iv administered as bolus infusion for 1 min followed by 8.7 to 378.7 ug/kg/min, iv administered as continuous infusion for 29 mins measured up to 15 mins; type: functional, Canis lupus familiaris
Procedure, shortened: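 Anaesthetized, intubated, ventilated beagles (N = 2). Femoral artery intima damaged and flow reduced to give cyclic flow reductions. Control period vehicle iv (30% cyclodextrin). Then 5 ascending 30-min periods, each a bolus over 1 min plus continuous infusion for 29 min. Tongue incision bleeding time from 15 min, capped at 15 min. Blood at 20 min for ex vivo aggregation and plasma level. EC50 fitted sigmoidally; EC_BT:2 from an exponential fit.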

[12] = biological target: Voltage-gated potassium channel, IKs; KCNQ1(Kv7.1)/KCNE1(MinK) (Homo sapiens, UniProt P51787+P15382); assay: Inhibition of human IKs expressed in CHO cells at 31.6 uM by patch clamp assay; type: cell-based
[13] = biological target: T1, Phosphatidylinositol 4,5-bisphosphate 3-kinase catalytic subunit beta isoform; assay: Inhibition of human recombinant His6-tagged PI3K p110beta expressed in baculovirus infected cells using DiC8-PI(4,5)P2 as substrate after 20 mins by AlphaScreen assay
[14] = biological target: Sodium channel protein type 5 subunit alpha (Homo sapiens, UniProt Q14524); assay: Inhibition of human NaV1.5 expressed in CHO cells at 31.6 uM by patch clamp assay; type: cell-based
[15] = Solubility of the compound in HBSS buffer at pH 7.4 by LC-MS analysis; type: physicochemical
[16] = Oral bioavailability in fasted Beagle dog at 2 umol/kg; type: ADME, organism-based, Canis lupus familiaris; settings: in vivo; procedure, shortened: as §2

half-life at 2 µM [1]: > 173 min
IC50 (Cytochrome P450 2C9): 4 µM
IC50 [2]: 400 nM
IC50 [3]: 2100 nM
Drug metabolism (Liver microsomes): Not Active
IC50 [6]: 195 nM
clearance [7]: 18 mL/min/kg
Ratio IC50 (Homo sapiens): > 700
fraction unbound at 18 h [8]: 0.3
IC50 [9]: 3.8 µM
IC50 [10]: 97.4 µM
IC50 [11]: 168 nM
inhibition (INH) [12]: Not Active
IC50 [13]: 38 nM
solubility [15]: 100 µM (≈ 39.4 µg/mL)
bioavailability [16]: 25%
SMILES: C[C@H]1CN(c2cc(N(CCO)Cc3cccc4ccccc34)[nH]c(=O)n2)CCO1
inhibition (INH) [4]: Not Active
Activity [5]: Non-toxic
Activity (Canis familiaris): 14.8 µM
inhibition (INH) [14]: Not Active
